In article PMC8561282 (Haematologica, 2021):
Entries after “also recorded” stand apart in the source; their conditions may differ.

Columns and labels:
[1] = system: pentose phosphate pathway; experiment: 1,2,3-13C3-glucose tracing; type: cell-based, mouse
Method in brief: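 Red cells from wild-type, humanized band 3, HA Del (lacking residues 1-11) and BS KO (lacking residues 12-23) mice were stimulated with methylene blue and incubated with 1,2,3-13C3-glucose at 37 °C for 1 h. In rescue arms, cells were preincubated with recombinant band 3 N-terminal peptide (residues 1-56). The read-out was the ratio of lactate isotopologues +3 (glycolysis) and +2 (pentose phosphate pathway), measured by UHPLC-MS.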

[2] = system: RBC from WT, HuB3, HA Del and BS KO mice; experiment: Glutathione oxidation; type: cell-based, mouse
[3] = system: RBC cytosol and membrane proteins; type: binding, human; details: part of macromolecular complexes with direct interactors
[4] = system: pentose phosphate pathway; type: cell-based, human; details: RBC lysates, 1,2,3-13C3-glucose 5 mM, 37 °C, 1 h, methylene blue; recombinant peptide
Method in brief: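 Red cell lysates came from the band 3 Neapolis subject (AE1 residues 1-11 absent) and from healthy donors (n=3). Lysates were incubated with 1,2,3-13C3-glucose at 37 °C for 1 h under methylene blue stimulation, with or without recombinant N-terminal band 3 peptide (residues 1-56). Isotopologues were measured by UHPLC-MS to assess pentose phosphate pathway activation.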

GAPDH = experiment: 15N-HSQC NMR of band 3 peptide 1-56 upon titration of GAPDH; type: binding; details: 25 °C, 100 or 200 GAPDH (mM in text, μM in legend)
Method in brief: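 15N-HSQC spectra of 15N-labelled recombinant band 3 peptide 1-56 were recorded at 25 °C on a 900 instrument using a standard sequence. Recombinant GAPDH (tetramer) was titrated at 0, 100 and 200 (units as printed are unreliable). Individual residue amide signals were followed across the titration.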

[5] = recombinant peptide, 1,2,3-13C3-glucose, methylene blue

## CN(C)c1ccc2nc3ccc(=[N+](C)C)cc-3sc2c1 [MB, methylene blue, reference compound]
[1]; 37 °C, 1 h, HA Del mouse RBC
  Activation of the PPP, methylene blue stimulation, HA Del: ablated in HA Del mice
[2]
  Glutathione oxidation with MB: increased glutathione oxidation (GSSG/GSH ratios)

## AE11-56: recombinantly expressed peptide coding for amino acids 1-56 of the N-terminus of band 3 (AE1) (MEELQDDYEDMMEENLEQEEYEDPDIPESQMEEPAAHDTEATATDYHTTSHPGTHK; UniProt P02730 1-56, looked up, fragment)
[1]; legend of Figure 1I, recombinant peptide, methylene blue
  PPP activation and glycolysis with peptide, all mouse strains: increased PPP activation and decreased glycolysis in HA Del mice and further exacerbated responses in all the other strains
[1]; [5]
  PPP activation with peptide, BS KO mouse RBC: higher basal levels and further increases in PPP activation by MB
  PPP activation with peptide, HA Del mouse RBC: the defect in PPP activation of HA Del mice was rescued
[3]
  Candidate indirect interactors by pull-down followed by crosslinking: peroxiredoxin 2,[51] peroxiredoxin 6, catalase, phosphofructokinase isoforms,[12] proteins 4.1 and 4.2, glucose phosphate isomerase, stomatin, adducin b, carbonic anhydrase 1, and 1-phosphatidylinositol 4,5-bisphosphate phosphodiesterase η-2
[4]
  Rescue of the deficit in PPP activation, band 3 Neapolis: a defect that was corrected by rescue; also recorded: partially rescued in vitro
GAPDH
  Y8 amide signal upon GAPDH titration: near complete disappearance of the central Y8 amide
  Y46 amide signal upon GAPDH titration: no chemical shift perturbations
